Test results reported in ChEMBL document CHEMBL4725350, “2-Oxaadamant-1-yl Ureas as Soluble Epoxide Hydrolase Inhibitors: In Vivo Evaluation in a Murine Model of Acute Pancreatitis” (J Med Chem, 2020).
In brackets after ≈: the same amount, converted by molar mass. Activity calls are given as the source filed them. The rule behind the calls is not given here.

Assays:
[1] = molecular target: T1, Bifunctional epoxide hydrolase 2 (Homo sapiens, UniProt P34913); assay: Inhibition of recombinant human soluble epoxide hydrolase using CMNPC as substrate preincubated for 5 mins followed by substrate addition and measured at 30 secs interval for 10 mins by fluorescence assay
T1 sequence (P34913 whole entry): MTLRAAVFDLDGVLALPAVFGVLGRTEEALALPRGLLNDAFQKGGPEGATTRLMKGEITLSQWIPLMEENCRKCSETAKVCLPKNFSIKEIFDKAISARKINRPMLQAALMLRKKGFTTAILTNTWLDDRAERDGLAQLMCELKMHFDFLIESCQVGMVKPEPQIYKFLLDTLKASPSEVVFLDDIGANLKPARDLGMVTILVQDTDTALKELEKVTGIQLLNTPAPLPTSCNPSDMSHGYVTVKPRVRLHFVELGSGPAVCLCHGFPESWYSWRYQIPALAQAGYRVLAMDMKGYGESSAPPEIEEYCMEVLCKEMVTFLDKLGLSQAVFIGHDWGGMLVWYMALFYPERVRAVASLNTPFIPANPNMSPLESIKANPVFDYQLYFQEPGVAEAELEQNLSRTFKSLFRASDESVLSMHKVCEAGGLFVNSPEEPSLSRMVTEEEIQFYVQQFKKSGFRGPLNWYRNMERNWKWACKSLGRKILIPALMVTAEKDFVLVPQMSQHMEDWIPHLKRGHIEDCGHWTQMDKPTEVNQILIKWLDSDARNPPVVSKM

[2] = molecular target: T2, Bifunctional epoxide hydrolase 2 (Mus musculus, UniProt P34914); assay: Inhibition of recombinant mouse soluble epoxide hydrolase using CMNPC as substrate preincubated for 5 mins followed by substrate addition and measured at 30 secs interval for 10 mins by fluorescence assay
T2 sequence (P34914 whole entry): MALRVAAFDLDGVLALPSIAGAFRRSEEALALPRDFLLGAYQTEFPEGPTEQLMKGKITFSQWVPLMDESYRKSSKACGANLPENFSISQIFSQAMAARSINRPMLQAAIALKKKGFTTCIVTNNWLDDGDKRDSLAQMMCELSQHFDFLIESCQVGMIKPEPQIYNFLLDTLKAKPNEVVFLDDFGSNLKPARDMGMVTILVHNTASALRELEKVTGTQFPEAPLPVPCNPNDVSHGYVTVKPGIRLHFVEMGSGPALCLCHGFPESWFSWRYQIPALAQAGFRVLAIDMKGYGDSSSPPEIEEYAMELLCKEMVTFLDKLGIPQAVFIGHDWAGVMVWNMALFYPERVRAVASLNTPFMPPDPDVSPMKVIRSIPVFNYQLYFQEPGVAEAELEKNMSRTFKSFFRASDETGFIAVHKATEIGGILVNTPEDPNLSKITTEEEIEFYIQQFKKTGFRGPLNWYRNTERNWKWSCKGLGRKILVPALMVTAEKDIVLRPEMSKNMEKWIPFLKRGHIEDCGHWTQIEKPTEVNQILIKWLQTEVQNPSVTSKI
How it was run: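 Purified recombinant enzyme was preincubated with inhibitor (0.4–100,000 nM final) for 5 min at 30 °C in 100 mM sodium phosphate, pH 7.4, with 0.1 mg/mL BSA and 1% DMSO. CMNPC was added at 5 μM final. 6-Methoxynaphthaldehyde fluorescence (ex 330/em 465 nm) was read every 30 s for 10 min. IC50 values are averages of three replicates.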

[3] = molecular target: T3, Polyunsaturated fatty acid 5-lipoxygenase (Homo sapiens) (UniProt P09917); assay: Inhibition of recombinant human full-length LOX5 (1 to 674 residues) expressed in insect cells using arachidonic acid as substrate preincubated for 10 mins followed by substrate addition measured after 20 mins by H2DCFDA probe based fluorescence assay; conditions: time 30.0 min
T3 sequence (whole entry): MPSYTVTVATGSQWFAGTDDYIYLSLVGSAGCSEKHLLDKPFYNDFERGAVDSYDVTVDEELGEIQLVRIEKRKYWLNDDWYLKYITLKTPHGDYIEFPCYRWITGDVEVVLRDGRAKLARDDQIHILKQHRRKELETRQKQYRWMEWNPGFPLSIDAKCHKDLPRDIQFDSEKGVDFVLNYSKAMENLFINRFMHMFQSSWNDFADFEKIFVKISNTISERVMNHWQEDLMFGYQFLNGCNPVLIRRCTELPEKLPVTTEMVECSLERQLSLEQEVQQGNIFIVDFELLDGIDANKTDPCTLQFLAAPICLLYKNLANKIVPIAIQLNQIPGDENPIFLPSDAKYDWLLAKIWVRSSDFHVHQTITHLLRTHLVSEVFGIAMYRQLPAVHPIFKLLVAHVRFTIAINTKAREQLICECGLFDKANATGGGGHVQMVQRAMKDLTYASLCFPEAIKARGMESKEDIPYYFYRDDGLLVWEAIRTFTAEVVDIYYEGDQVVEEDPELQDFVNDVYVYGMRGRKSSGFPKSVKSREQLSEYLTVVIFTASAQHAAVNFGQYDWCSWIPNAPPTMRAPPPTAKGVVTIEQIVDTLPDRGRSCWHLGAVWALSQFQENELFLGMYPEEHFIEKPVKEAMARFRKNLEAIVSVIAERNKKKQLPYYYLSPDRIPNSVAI

[4] = molecular target: T4, Prostaglandin G/H synthase 2 (Homo sapiens) (UniProt P35354); assay: Inhibition of recombinant human COX2 using arachidonic acid as substrate measured after 5 mins by fluorescence assay
T4 sequence (whole entry): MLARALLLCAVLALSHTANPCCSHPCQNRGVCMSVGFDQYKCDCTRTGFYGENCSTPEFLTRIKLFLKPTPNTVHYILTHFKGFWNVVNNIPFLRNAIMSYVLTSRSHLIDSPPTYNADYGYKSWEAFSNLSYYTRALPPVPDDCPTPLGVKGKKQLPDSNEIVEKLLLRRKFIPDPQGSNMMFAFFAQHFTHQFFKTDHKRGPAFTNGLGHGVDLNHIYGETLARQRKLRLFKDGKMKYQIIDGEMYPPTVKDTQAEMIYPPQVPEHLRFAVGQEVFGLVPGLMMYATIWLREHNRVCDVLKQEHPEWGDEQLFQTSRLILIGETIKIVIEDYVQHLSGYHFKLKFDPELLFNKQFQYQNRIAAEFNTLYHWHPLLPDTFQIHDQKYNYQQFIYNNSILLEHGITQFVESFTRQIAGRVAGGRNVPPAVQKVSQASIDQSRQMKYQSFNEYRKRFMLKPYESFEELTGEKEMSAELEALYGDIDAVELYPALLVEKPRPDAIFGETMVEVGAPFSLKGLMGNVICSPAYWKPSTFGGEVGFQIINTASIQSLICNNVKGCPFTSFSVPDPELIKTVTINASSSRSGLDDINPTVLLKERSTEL

[5] = Apparent permeability across apical to basolateral side in human Caco-2 cells at 10 uM measured after 2 hrs by LC-MS/MS analysis; conditions: caco-2, 2 h
[6] = Apparent permeability across basolateral to apical side in human Caco-2 cells at 10 uM measured after 2 hrs by LC-MS/MS analysis; conditions: caco-2, 2 h
physchem = conditions: 1% DMSO/99% PBS buffer solution
[7] = Efflux ratio of apparent permeability across basolateral to apical side over apical to basolateral side in human Caco-2 cells at 10 uM measured after 2 hrs by LC-MS/MS analysis
[8] = Cytotoxicity against human PBMC assessed as reduction in cell viability measured after 72 hrs by ATPlite assay; conditions: read-out: LC50 (the source's name)
THLE-2 = assay: Cytotoxicity against human THLE-2 cells assessed as reduction in cell viability measured after 72 hrs by ATPlite assay; type: cell-based; conditions: thle-2, 72 h, read-out: LC50 (the source's name)
How it was run: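 THLE-2 cells were grown in BEGM with 0.7 μg/mL phosphoethanolamine, 0.5 ng/mL EGF and 10% FBS, plated at 10,000 cells/well and left to adhere for 24 h. Cells were exposed to 0–100 μM final (1% DMSO) for 72 h at 37 °C, 5% CO2.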

[9] = Stability in human liver microsomes assessed as parent compound remaining measured after 60 mins in presence of NADPH by LC-MS/MS analysis; type: ADME, Microsome; conditions: read-out: Stabilty
How it was run: (§1)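 Compound is incubated at 37 °C with human, mouse or rat liver microsomes in 50 mM phosphate buffer pH 7.4. […] Samples at 0–60 min are quenched into acetonitrile; percent parent remaining at 60 min is reported. Testosterone is the positive control.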

[10] = Stability in mouse liver microsomes assessed as parent compound remaining measured after 60 mins in presence of NADPH by LC-MS/MS analysis; type: ADME, Microsome; conditions: read-out: Stabilty; how it was run: as §1
[11] = Stability in rat liver microsomes assessed as parent compound remaining measured after 60 mins in presence of NADPH by LC-MS/MS analysis; type: ADME, Microsome; conditions: read-out: Stabilty; how it was run: as §1

Row | Structure (SMILES) | IC50 [1] [nM] | IC50 [2] [nM] | other results
1 | CNc1nc(C)nc(N2CCC(NC(=O)NC34CC5CC(CC(C5)O3)C4)CC2)n1 | 496 | 365 | –
2 | CCC(=O)N1CCC(NC(=O)NC23CC4CC(CC(C4)O2)C3)CC1 | 356 | 234 | inhibition [3]: inactive; inhibition [4]: inactive
3 | CS(=O)(=O)N1CCC(NC(=O)NC23CC4CC(CC(C4)O2)C3)CC1 | 247 | 174 | –
4 | O=C(Nc1nc2ccccc2s1)NC12CC3CC(CC(C3)O1)C2 | 782 | 14700 | –
5 | O=C(NC1CCN(C(=O)c2cccnc2)CC1)NC12CC3CC(CC(C3)O1)C2 | 159 | 291 | –
6 | O=C(Nc1cc(Cl)cc(OC(F)(F)F)c1)NC12CC3CC(CC(C3)O1)C2 | 52.6 | 1860 | –
7 | O=C(Nc1ccc(F)c(F)c1F)NC12CC3CC(CC(C3)O1)C2 | – | 553 | Papp [5]: 16.8 ×10⁻⁶ cm/s; Papp [6]: 15.1 ×10⁻⁶ cm/s; solubility kinetic at 2 h (physchem): 27 µM (≈ 8.81 µg/mL)
8 | O=C(NC12CC3CC(CC(C3)O1)C2)N[C@H]1CC[C@H](Oc2ccc(C(=O)O)cc2)CC1 | 9 | – | Papp [5]: 0.14 ×10⁻⁶ cm/s; Papp [6]: 7.55 ×10⁻⁶ cm/s; efflux ratio at 2 h, 10 µM [7]: 55.4; solubility kinetic at 2 h (physchem): > 100 µM
9 | O=C(Nc1ncncn1)NC12CC3CC(CC(C3)O1)C2 | 1450 | – | –
10 | O=C(Nc1ccc(F)c(F)c1F)NC12CC3CC(CC(C3)C1)C2 | – | – | Papp [5]: 0.67 ×10⁻⁶ cm/s; Papp [6]: 0.46 ×10⁻⁶ cm/s; solubility kinetic at 2 h (physchem): 16 µM (≈ 5.19 µg/mL)
11 | O=C(Nc1ccon1)NC12CC3CC(CC(C3)O1)C2 | 911 | 3850 | –
12 | O=C(NC1CCN(C(=O)C2CC2)CC1)NC12CC3CC(CC(C3)O1)C2 | 213 | 130 | –
13 | O=C(NC1CCN(C(=O)c2ccccc2F)CC1)NC12CC3CC(CC(C3)O1)C2 | – | 75.9 | CC50 [8]: > 20000 nM; CC50 (THLE-2): > 100000 nM; remaining at 1 h [9]: 30.2%; remaining at 1 h [10]: 39.5%; remaining at 1 h [11]: 19.3%; inhibition [3]: inactive; inhibition [4]: inactive; solubility kinetic at 2 h (physchem): > 100 µM
14 | O=C(NC1CCN(C(=O)C2CCOCC2)CC1)NC12CC3CC(CC(C3)O1)C2 | 491 | 512 | –
15 | O=C(NC1CCN(Cc2ccccc2)CC1)NC12CC3CC(CC(C3)O1)C2 | 1090 | – | –
16 | O=C(Nc1ccc(Cl)c(C(F)(F)F)c1)NC12CC3CC(CC(C3)O1)C2 | 19.7 | 344 | –
17 | CC(=O)c1ccc(N2CCC(NC(=O)NC34CC5CC(CC(C5)O3)C4)CC2)cc1 | – | 107 | CC50 (THLE-2): > 100000 nM; remaining at 1 h [9]: 40%; remaining at 1 h [10]: 73%; remaining at 1 h [11]: 84%; solubility kinetic at 2 h (physchem): 81.5 µM (≈ 32.4 µg/mL)
18 | O=C(Nc1cccc(S(F)(F)(F)(F)F)c1)NC12CC3CC(CC(C3)O1)C2 | 35.9 | 723 | –
